Measurements taken from ChEMBL document CHEMBL1800039, “Structure-based design of short peptide ligands binding onto the E. coli processivity ring” (J Med Chem, 2011).
Where a SMILES comes first, the peptide text is derived from it. [ ]: non-standard residue; d: D form. Phe(3,4-Cl2) = N[C@@H](Cc1ccc(Cl)c(Cl)c1)C(=O)O; Phe(4-Br) = N[C@@H](Cc1ccc(Br)cc1)C(=O)O; Phe(4-Cl) = N[C@@H](Cc1ccc(Cl)cc1)C(=O)O; Phe(4-Me) = Cc1ccc(C[C@H](N)C(=O)O)cc1; hCha = N[C@@H](CCC1CCCCC1)C(=O)O; tBuAla = CC(C)(C)C[C@H](N)C(=O)O; Cha = N[C@@H](CC1CCCCC1)C(=O)O

Tests used:
[1] = Binding affinity to Escherichia coli DNA polymerase 3 subunit beta expressed in Escherichia coli BL21 by SPR analysis
Summary of the method: (§1)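 N-His-tagged E. coli β clamp (dnaN in pET15b, BL21, IPTG-induced at 28 C; Ni-NTA then MonoQ) was analysed by SPR on a chip carrying immobilized P1 peptide. For direct binding, β at 0.125–2 μM was injected at 50 μL/min, and background-subtracted data were fit to a 1:1 Langmuir model. For competition, β (0.25 μM) was premixed with peptide (1.5 nM–100 μM) and injected. IC50 came from % binding inhibition; Ki = (1 + KA[β])/IC50 and ΔG = RT ln Ki.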

[2] = Inhibition of Escherichia coli DNA polymerase 3
[3] = Inhibition of Escherichia coli DNA polymerase 3 subunit beta-dependent elongation activity expressed in Escherichia coli BL21 after 2 hrs by competitive biochemical assay
Summary of the method: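 Assay run in 40 mM HEPES pH 7.5 with 80 mM K-glutamate, BSA, 16% glycerol, NP40 and 8 mM DTT. Primed 30/90-mer duplex (1 nM) was loaded at 37 C with SSB (90 nM), ATP (200 μM) and MgCl2 (7.5 mM), then γ complex (1 nM) and β dimer (5 nM). Mixtures took peptide or DMSO for 5 min at RT plus 2 h at 4 C.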

[4] = Binding affinity to Escherichia coli DNA polymerase 3 subunit beta expressed in Escherichia coli BL21 by ITC assay
Summary of the method: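 ITC at 25 C: peptide (400 μM) was injected in 2 μL steps into His-tagged β clamp (20 or 30 μM) in 10 mM Hepes pH 7.4, 0.15 M NaCl, 3 mM EDTA, 0.005% P20. Heats were corrected using peptide-into-buffer controls.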

Escherichia coli [5] = assay: Ratio of ull length DNA polymerase 4 Kd to compound Kd for Escherichia coli DNA polymerase 3 subunit beta by ITC assay
Escherichia coli [6] = assay: Ratio of ull length DNA polymerase 4 IC50 to compound IC50 for Escherichia coli DNA polymerase 3 subunit beta by SPR analysis
[7] = Binding affinity to Escherichia coli DNA polymerase 3 subunit beta expressed in Escherichia coli BL21 assessed as dissociation constant by SPR analysis; summary of the method: as §1

Row | Compound | IC50 [1] [nM] | Ka (inhibitor association constant, 1/M; higher = tighter) [1] [×10⁶ /M] | Ki [2] [nM] | IC50 [3] [nM] | Kd [4] [nM] | Ratio (Escherichia coli [5]) | Ratio IC50 (Escherichia coli [6]) | Kd [7] [nM]
1 | CC(=O)N[C@@H](CCC(N)=O)C(=O)N[C@@H](CCC(C)C)C(=O)N[C@@H](CC(=O)O)C(=O)N[C@@H](CC(C)C)C(=O)N[C@@H](Cc1ccccc1)C(=O)O | 740 | 1.84 | – | – | – | – | – | –
2 | CCOc1cc(/C=C2\SC(=S)N(CC(=O)O)C2=O)c(Br)c(Br)c1O | – | – | 10000 | – | – | – | – | –
3 | CC(C)C[C@H](NC(=O)[C@H](CC(=O)O)NC(=O)[C@H](CC(C)C)NC(=O)[C@@H](N)CCC(N)=O)C(=O)N[C@@H](Cc1ccccc1)C(=O)O | 12400 | 0.11 | – | – | – | – | – | –
4 | CC(=O)N[C@@H](CCC(N)=O)C(=O)N[C@@H](CC(C)C)C(=O)N[C@@H](CC(=O)O)C(=O)N[C@@H](CC(C)C)C(=O)N[C@@H](Cc1ccccc1)C(=O)O | 1120 | 1.2 | – | 4500 | 613 | – | – | –
5 | CC(=O)N[C@@H](CCC(N)=O)C(=O)N[C@@H](CC1CCCCC1)C(=O)N[C@@H](CC(=O)O)C(=O)N[C@@H](CC(C)C)C(=O)N[C@@H](Cc1ccccc1)C(=O)O (Ac-Q[Cha]DLF-OH) | 170 | 8.01 | – | 2800 | 222 | – | – | –
6 | CC(=O)N[C@@H](CCC(N)=O)C(=O)N[C@@H](CC1CCCCC1)C(=O)N[C@@H](CC(=O)O)C(=O)N[C@@H](CC(C)C)C(=O)N[C@@H](Cc1ccc(Cl)c(Cl)c1)C(=O)O (Ac-Q[Cha]DL[Phe(3,4-Cl2)]-OH) | – | – | – | 125 | 55 | 4 | 4 | –
7 | CC(=O)N[C@@H](CCC(N)=O)C(=O)N[C@@H](CC1CCCCC1)C(=O)N[C@@H](CC(=O)O)C(=O)N[C@@H](CC(C)C)C(=O)N[C@@H](Cc1ccc(Br)cc1)C(=O)O (Ac-Q[Cha]DL[Phe(4-Br)]-OH) | 96 | 13.49 | – | 250 | 136 | – | – | –
8 | CC(=O)N[C@@H](CCC(N)=O)C(=O)N[C@@H](CC1CCCCC1)C(=O)N[C@@H](CC(=O)O)C(=O)N[C@@H](CC(C)C)C(=O)N[C@@H](Cc1ccc(Cl)cc1)C(=O)O (Ac-Q[Cha]DL[Phe(4-Cl)]-OH) | 160 | 13.7 | – | 300 | 89 | – | – | –
9 | CC(=O)N[C@@H](CCC(N)=O)C(=O)N[C@@H](CC1CCCCC1)C(=O)N[C@@H](CC(=O)O)C(=O)N[C@@H](CC(C)C)C(=O)N[C@@H](Cc1ccc(C)cc1)C(=O)O (Ac-Q[Cha]DL[Phe(4-Me)]-OH) | 260 | 8.43 | – | 2000 | 362 | – | – | –
10 | CC(=O)N[C@@H](CCC(N)=O)C(=O)N[C@@H](CCC1CCCCC1)C(=O)N[C@@H](CC(=O)O)C(=O)N[C@@H](CC(C)C)C(=O)N[C@@H](Cc1ccccc1)C(=O)O (Ac-Q[hCha]DLF-OH) | 82800 | 0.0164 | – | – | – | – | – | –
11 | CC(=O)N[C@@H](CCC(N)=O)C(=O)N[C@@H](CC(C)(C)C)C(=O)N[C@@H](CC(=O)O)C(=O)N[C@@H](CC(C)C)C(=O)N[C@@H](Cc1ccccc1)C(=O)O (Ac-Q[tBuAla]DLF-OH) | 990 | 1.36 | – | – | – | – | – | –
12 | H-RQLVFL-OH | 256000 | – | – | – | – | – | – | –
13 | H-RQLVLF-OH | 8620 | 0.15 | – | 7000 | 2320 | – | – | –
14 | H-RQLVLGL-OH | 8850 | 0.15 | – | – | 1580 | – | – | 285
15 | H-RQLVLL-OH | 21500 | 0.0063 | – | – | – | – | – | –
